Results on four compounds are retold here after ChEMBL document CHEMBL1671757, “In vitro profiling of pramiconazole and in vivo evaluation in Microsporum canis dermatitis and Candida albicans vaginitis laboratory models” (Antimicrob Agents Chemother, 2010).

One may read the CC50 as the concentration at which the toxic effect on the cells reaches its halfway point. Higher therefore signals better tolerance by the cells. Usually IC50 stands for the concentration at which inhibition is half-maximal. The low end stands for inhibition by little substance, the high end for a need for much substance. Broadly, the Cmax is the highest concentration seen after dosing. In general, Tmax refers to the time from dosing to the highest level. Usually half-life stands for the time needed for the level to fall by half in the phase considered. Low readings indicate rapid decline, high ones slow decline.

Series [1] in a line: Cytotoxicity against human MRC5 cells. The format is cell-based. The procedure, abridged:
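Human lung fibroblasts (MRC-5SV40) were tested in parallel with the fungal screens. CC50 is the concentration killing 50% of cells, given as the mean ± SD of five independent repeats.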

For series [2], the system named is Microsporum canis. Kind of series: Antifungal activity against 5 x 10^6 CFU/ml Microsporum canis B68128 by resazurin based fluorimetry assay. Type of series: functional, organism-based. The procedure, abridged: (§1)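 Isolates were grown on Sabouraud dextrose agar, with stocks of 5×10^6 CFU/ml in RPMI-MOPS plus 10% glycerol kept in liquid nitrogen. Each well held 10^3 CFU in 200 μl RPMI-MOPS with compound dilutions, top concentration 64 μM. After incubation, resazurin was added and fluorescence read (ex 550, em 590 nm). IC50 was relative to untreated controls, as the mean ± SD of five independent repeats.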
For orientation: Resazurin is reduced to fluorescent resorufin, in cell work by metabolically active cells.

The test system of series [3] is Trichophyton mentagrophytes. Kind of series: Antifungal activity against 5 x 10^6 CFU/ml Trichophyton mentagrophytes B70554 by resazurin based fluorimetry assay. The format is functional, organism-based. In a few lines: as §1
The test system of series [4] is Trichophyton rubrum. The series is described as follows: Antifungal activity against 5 x 10^6 CFU/ml Trichophyton rubrum B68183 by resazurin based fluorimetry assay. The format is functional, organism-based. In a few lines: as §1
In series [5] the test system is Trichophyton rubrum. The series is described as follows: Antifungal activity against 5 x 10^6 CFU/ml Trichophyton rubrum J941704 by resazurin based fluorimetry assay. Type of series: functional, organism-based. The procedure, abridged:
as §1

In series [6] the test system is Trichophyton quinckeanum. The series is described as follows: Antifungal activity against 5 x 10^6 CFU/ml Trichophyton quinckeanum B68683 by resazurin based fluorimetry assay. The format is functional, organism-based. The procedure, abridged:
as §1

Series [7] deals with Candida albicans. The series is described as follows: Antifungal activity against 5 x 10^6 CFU/ml Candida albicans B59163 by resazurin based fluorimetry assay. The format is functional, organism-based. The procedure, abridged: as §1
Series [8] concerns Candida albicans. The series is described as follows: Antifungal activity against 5 x 10^6 CFU/ml Candida albicans B2630 by resazurin based fluorimetry assay. Type of series: functional, organism-based. The procedure, abridged: as §1
Series [9] has as its system Nakaseomyces glabratus. The series is described as follows: Antifungal activity against 5 x 10^6 CFU/ml Candida glabrata B63155 by resazurin based fluorimetry assay. The format is functional, organism-based. In a few lines: as §1
Series [10] has as its system Kluyveromyces marxianus. The series is described as follows: Antifungal activity against 5 x 10^6 CFU/ml Candida kefyr B46120 by resazurin based fluorimetry assay. Type of series: functional, organism-based. In a few lines:
as §1

The test system of series [11] is Pichia kudriavzevii. Kind of series: Antifungal activity against 5 x 10^6 CFU/ml Candida krusei B68404 by resazurin based fluorimetry assay. Type of series: functional, organism-based. In a few lines: as §1
A short description of series [12]: Cmax in plasma of guinea pig infected with 10^6 CFU Microsporum canis B68128 at 20 mg/kg, po administered 2 hrs before infection for 5 days. On the set-up: dose 20 mg/kg, route oral. The format is ADME, organism-based, Cavia porcellus.
The nature of series [13]: Tmax in guinea pig infected with 10^6 CFU Microsporum canis B68128 at 20 mg/kg, po administered 2 hrs before infection for 5 days. The format is ADME, organism-based, Cavia porcellus. On the set-up: dose 20 mg/kg, route oral. Conditions: in vivo.
A short description of series [14]: Half life in guinea pig infected with 10^6 CFU Microsporum canis B68128 at 20 mg/kg, po administered 2 hrs before infection for 5 days. The format is ADME, organism-based, Cavia porcellus. On the set-up: dose 20 mg/kg, route oral. As to conditions: in vivo.
Series [15] deals with Candida albicans. The series is described as follows: Antifungal activity against 10^7 CFU/ml Candida albicans B2630 infected in vulvovaginitis rat model assessed as fungal burden at 10 mg/kg, po SID. The format is functional, organism-based. On the set-up: dose 10 mg/kg. Conditions: Vagina. In a few lines: (§2)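 Intravaginal infection with 10^7 CFU. Oral dosing once daily in PEG200, starting about 2 h before infection, for 5 days. […] Six rats in two experiments.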

In series [16] the test system is Candida albicans. The series is described as follows: Antifungal activity against 10^7 CFU/ml Candida albicans B2630 infected in vulvovaginitis rat model assessed as fungal burden at 5 mg/kg, po SID. Type of series: functional, organism-based. The arrangement: dose 5 mg/kg. Conditions: Vagina. The procedure, abridged: as §2
Series [17] relates to Candida albicans. The series is described as follows: Antifungal activity against 10^7 CFU/ml Candida albicans B2630 infected in vulvovaginitis rat model assessed as fungal burden at 10 mg/kg administered tropically twice daily measured after 3 days. The format is functional, organism-based. On the set-up: dose 10 mg/kg. Conditions: Vagina.
Series [18] relates to Candida albicans. Kind of series: Antifungal activity against 10^7 CFU/ml Candida albicans B2630 infected in vulvovaginitis rat model assessed as fungal burden at 5 mg/kg administered tropically twice daily measured after 3 days. Conditions: Vagina. Type of series: functional, organism-based. The arrangement: dose 5 mg/kg.
A short description of series [19]: Cmax in plasma of guinea pig infected with 10^6 CFU Microsporum canis B68128 at 40 mg/kg, po administered 2 hrs before infection for 5 days. The format is ADME, organism-based, Cavia porcellus. The arrangement: dose 40 mg/kg, route oral.
A short description of series [20]: Tmax in guinea pig infected with 10^6 CFU Microsporum canis B68128 at 40 mg/kg, po administered 2 hrs before infection for 5 days. The format is ADME, organism-based, Cavia porcellus. The arrangement: dose 40 mg/kg, route oral. As to conditions: in vivo.
Series [21] in a line: Half life in guinea pig infected with 10^6 CFU Microsporum canis B68128 at 40 mg/kg, po administered 2 hrs before infection for 5 days. Type of series: ADME, organism-based, Cavia porcellus. The arrangement: dose 40 mg/kg, route oral. As to conditions: in vivo.
Series [22] in a line: Cmax in plasma of guinea pig infected with 10^6 CFU Microsporum canis B68128 at 10 mg/kg, po administered 2 hrs before infection for 5 days. Type of series: ADME, organism-based, Cavia porcellus. The arrangement: dose 10 mg/kg, route oral.
Series [23] can be described thus: Tmax in guinea pig infected with 10^6 CFU Microsporum canis B68128 at 10 mg/kg, po administered 2 hrs before infection for 5 days. Conditions: in vivo. The arrangement: dose 10 mg/kg, route oral. The format is ADME, organism-based, Cavia porcellus.
Series [24] is described as follows: Half life in guinea pig infected with 10^6 CFU Microsporum canis B68128 at 10 mg/kg, po administered 2 hrs before infection for 5 days. The arrangement: dose 10 mg/kg, route oral. Conditions: in vivo. The format is ADME, organism-based, Cavia porcellus.

The source made the active and inactive calls.

For `CCC(C)n1ncn(-c2ccc(N3CCN(c4ccc(OCC5COC(Cn6cncn6)(c6ccc(Cl)cc6Cl)O5)cc4)CC3)cc2)c1=O` (stereo not drawn) [ITRACONAZOLE], the CC50 in series [1] came out at 49300 nM. Further, the IC50 turned out to be 2020 nM in [2]; 370 nM in series [3]; 560 nM in [4]; 980 nM in series [5]; 2930 nM in series [6]; 1410 nM in [7]. The IC50 worked out at 1390 nM in [8], 3740 nM in series [9], 400 nM in [10] and 4210 nM in series [11]. The concentration in series [12] peaked (Cmax) at 350 ng/mL. Also, the Tmax in [13] was 2 h. The half-life in series [14] was 13.9 h. The outcome in series [15], in series [16], in series [17] and in [18] was Active.
As to `Clc1ccc(COC(Cn2ccnc2)c2ccc(Cl)cc2Cl)c(Cl)c1` (stereo not drawn) [MICONAZOLE], the midpoint of cytotoxicity in series [1], the CC50, lay at 29700 nM. For the same compound, the IC50 was found to be 230 nM in [2]; 400 nM in series [3]; 330 nM in series [4]; 140 nM in series [5]; 790 nM in series [6]; 300 nM in series [7]. Moreover, the IC50 in series [8] came to 2500 nM; in series [9], 120 nM; in [10], 30 nM; in [11], 1400 nM. Besides, the outcome in series [17] and in series [18] was Active.
Take `CC(C)N1CCN(c2ccc(N3CCN(c4ccc(OC[C@H]5OC[C@](Cn6cncn6)(c6ccc(F)cc6F)O5)cc4)CC3)cc2)C1=O` [PRAMICONAZOLE]: in [1], the midpoint of cytotoxicity, the CC50, lay at 53300 nM. The IC50 was 180 nM in series [2]; 150 nM in series [3]; 350 nM in series [4]; 190 nM in series [5]; 1340 nM in [6]; 40 nM in [7]. In addition, the IC50 in series [8] stood at 1830 nM; in series [9], 650 nM; in series [10] it was 130 nM; in [11], 870 nM. In series [19], this compound yielded a Cmax of 180 ng/mL. For the same compound, the Tmax in [20] is 4 h. In series [21], the half-life is 23 h. For the same compound, the outcome in series [15], in [16], in [17] and in series [18] was Active.
On to `CN(C/C=C/C#CC(C)(C)C)Cc1cccc2ccccc12` [TERBINAFINE], for which, in series [1], half-maximal cytotoxicity (CC50) was put at 63000 nM. The IC50 worked out at 100 nM in [2]; 60 nM in [3]; 70 nM in series [4]; 30 nM in [5]; 10 nM in series [6]; 3570 nM in series [7]. For the same compound, the IC50 in series [8] turned out to be 64000 nM; in series [9], 30700 nM; in [10] it was 6330 nM; in series [11], 64000 nM. The same compound gave a Cmax in series [22] of 60 ng/mL. The Tmax in series [23] was 0.7 h. In series [24], the half-life is 6.6 h.
